Measured values published in ChEMBL document CHEMBL5104102, “Discovery of FtsZ inhibitors by virtual screening as antibacterial agents and study of the inhibition mechanism” (RSC Med Chem, 2022).
Converted amounts (≈) assume the structure as drawn.

Assays:
Assay type in all cases: functional
Staphylococcus aureus [1] = experiment: Synergistic antibacterial activity against methicillin-resistant Staphylococcus aureus BAA 41 assessed as inhibition of bacterial growth incubated for 18 hrs in presence of methicillin by checkerboard assay
Procedure, shortened: (§1)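 Checkerboard: test compound serially diluted two-fold across the plate and methicillin serially diluted down it. Bacteria added at 5 × 10^5 CFU mL−1. Incubated at 37 °C for 16–24 h, then growth read at A600. Untreated-cell columns included. FICI calculated from the combination MICs.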

Staphylococcus aureus [2] = experiment: Antibacterial activity against methicillin-resistant Staphylococcus aureus ATCC 33591 assessed as inhibition of bacterial growth incubated for 18 hrs by CLSI protocol based two fold serial dilution method
Procedure, shortened: (§2)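 CAMHB culture grown overnight at 37 °C with shaking at 250 rpm, diluted 10-fold, and grown 2 h. Inoculum set to 5 × 10^6 CFU mL−1 by A600. Compounds in DMSO were serially diluted two-fold, with 1% DMSO per well. Read at A600 after 18 h at 37 °C. MIC is the lowest concentration giving A600 < 0.1. Run in duplicate.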

Bacillus subtilis = experiment: Antibacterial activity against Bacillus subtilis 168 assessed as inhibition of bacterial growth incubated for 18 hrs by CLSI protocol based two-fold serial dilution assay
Procedure, shortened: (§3)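 B. subtilis 168 or E. coli ATCC 25922 was grown in MHB and tested by CLSI-based broth microdilution. An overnight culture (37 °C, 250 rpm) was diluted tenfold, grown 2 h, and set to 5 × 10^6 CFU mL−1 by A600. Cells were added to two-fold serial compound dilutions (1% DMSO) and incubated 18 h at 37 °C. Read-out was A600, in duplicate. MIC was the lowest concentration giving A600 < 0.1.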

Staphylococcus aureus [3] = experiment: Antibacterial activity against Staphylococcus aureus 29213 assessed as inhibition of bacterial growth incubated for 18 hrs by CLSI protocol based two fold serial dilution method
Procedure, shortened: as §3, with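 “S. aureus” for “B. subtilis 168 or E. coli”, “29213” for “25922”, “CAMHB” for “MHB”, “mL−1.” for “mL−1 by A600.”, “with” for “giving”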

Staphylococcus aureus [4] = experiment: Synergistic antibacterial activity against methicillin-resistant Staphylococcus aureus BAA 41 assessed as FICI incubated for 18 hrs in presence of methicillin by checkerboard assay; procedure, shortened: as §1
Staphylococcus aureus [5] = experiment: Antibacterial activity against methicillin-resistant Staphylococcus aureus BAA 44 assessed as inhibition of bacterial growth incubated for 18 hrs by CLSI protocol based two fold serial dilution method; procedure, shortened: as §2
Staphylococcus aureus [6] = experiment: Antibacterial activity against methicillin-resistant Staphylococcus aureus BAA 1720 assessed as inhibition of bacterial growth incubated for 18 hrs by CLSI protocol based two fold serial dilution method; procedure, shortened: as §2
Escherichia coli [7] = experiment: Antibacterial activity against Escherichia coli 25922 assessed as inhibition of bacterial growth incubated for 18 hrs by CLSI protocol based two fold serial dilution method; procedure, shortened: as §3
Staphylococcus aureus [8] = experiment: Antibacterial activity against methicillin-resistant Staphylococcus aureus BAA 41 assessed as inhibition of bacterial growth incubated for 18 hrs by CLSI protocol based two fold serial dilution method; procedure, shortened: as §2
Escherichia coli [9] = experiment: Synergistic antibacterial activity against Escherichia coli 25922 assessed as inhibition of bacterial growth incubated for 18 hrs in presence of PMBN by checkerboard assay
Procedure, shortened: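 E. coli ATCC 25922 was tested in MHB by the broth microdilution format with two-fold serial compound dilutions. Polymyxin B nonapeptide was added to each well at 20 μg mL−1 final before adding bacteria at 5 × 10^5 CFU mL−1. Growth was read by A600.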

Staphylococcus aureus [10] = experiment: Antibacterial activity against methicillin-resistant Staphylococcus aureus ATCC 43300 assessed as inhibition of bacterial growth incubated for 18 hrs by CLSI protocol based two fold serial dilution method; procedure, shortened: as §2
Staphylococcus aureus [11] = experiment: Antibacterial activity against methicillin-resistant Staphylococcus aureus ATCC 33592 assessed as inhibition of bacterial growth incubated for 18 hrs by CLSI protocol based two fold serial dilution method; procedure, shortened: as §2

Structure (SMILES)	MIC (Bacillus subtilis)	MIC (Staphylococcus aureus [3])	MIC (Escherichia coli [7])	MIC (Staphylococcus aureus [1])	MIC (Staphylococcus aureus [2])	fractional inhibitory concentration index (FICI) (Staphylococcus aureus [4])	MIC (Staphylococcus aureus [5])	MIC (Staphylococcus aureus [6])	MIC (Staphylococcus aureus [8])	MIC (Escherichia coli [9])	MIC (Staphylococcus aureus [10])	MIC (Staphylococcus aureus [11])
CCc1cncnc1N1CCN(Cc2nc3cc(C(F)(F)F)ccc3[nH]2)CC1	128 µg/mL (≈ 328 µM)	128 µg/mL (≈ 328 µM)	> 128 µg/mL	128 µg/mL	64 µg/mL (≈ 164 µM)	>1	64 µg/mL (≈ 164 µM)	64 µg/mL (≈ 164 µM)	64 µg/mL (≈ 164 µM)	64 µg/mL	32 µg/mL (≈ 82 µM)	64 µg/mL (≈ 164 µM)
Cc1cnc(-c2cc(N3CCN(C(=O)CCS(C)(=O)=O)CC3)ncc2Cl)c(C)c1	> 128 µg/mL	> 128 µg/mL	> 128 µg/mL									
COc1ccccc1S(=O)(=O)Nc1ccc2c(c1)CN(C)C(=O)N2	> 128 µg/mL	> 128 µg/mL	> 128 µg/mL									

Now from value to compound, other results behind:

MIC (Bacillus subtilis)	MIC (Staphylococcus aureus [3])	MIC (Escherichia coli [7])	Structure (SMILES)	MIC (Staphylococcus aureus [1])	MIC (Staphylococcus aureus [2])	fractional inhibitory concentration index (FICI) (Staphylococcus aureus [4])	MIC (Staphylococcus aureus [5])	MIC (Staphylococcus aureus [6])	MIC (Staphylococcus aureus [8])	MIC (Escherichia coli [9])	MIC (Staphylococcus aureus [10])	MIC (Staphylococcus aureus [11])
> 128 µg/mL	> 128 µg/mL	> 128 µg/mL	COCCOc1ccc2c(c1)ncn2-c1ccc2cccc(N3CCC(N)CC3)c2n1									
> 128 µg/mL	> 128 µg/mL	> 128 µg/mL	COc1ccc(-c2cc3c(C)nc(N)nc3n([C@H]3CC[C@H](OCCO)CC3)c2=O)cn1 [PF-04691502]									
